This note sets out measurements from PubChem BioAssay AID588438 (The Scripps Research Institute Molecular Screening Center, 2011).

Holding throughout (assay): PAD isozyme inhibitor IC50 panel – biochemical, colorimetric, BAEE substrate, recombinant PAD1-4, selectivity assay for PAD4 inhibitor project, late-stage follow-up (AID 588438)
Assay [1] deals with Protein-arginine deiminase type-1 (Homo sapiens) (UniProt Q9ULC6). To be noted: recombinant PAD1-4, BAEE citrulline colorimetric absorbance; PAD1. An outline of the steps: (§1)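 Assay system: recombinant PAD1–4 enzymes / Medium: pH 7.6 Tris buffer with calcium / Incubation: Enzyme–inhibitor preincubation 15 min, then substrate reaction 15 min, 37 °C / Signal: citrulline color absorbance at 540 nm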

For assay [2], the target named is Protein-arginine deiminase type-2 (Homo sapiens) (UniProt Q9Y2J8). To be noted: recombinant PAD1-4, BAEE citrulline colorimetric absorbance; PAD2. An outline of the steps: as §1
For assay [3], the target named is Protein-arginine deiminase type-3 (Homo sapiens) (UniProt Q9ULW8). To be noted: recombinant PAD1-4, BAEE citrulline colorimetric absorbance; PAD3. An outline of the steps: as §1
The target in assay [4] is Protein-arginine deiminase type-4 (Homo sapiens) (UniProt Q9UM07). The conditions noted are these: recombinant PAD1-4, BAEE citrulline colorimetric absorbance; PAD4. In a few lines: as §1

SMILES strings stand for the structures. Activity calls are given as the source filed them.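 Rule for the calls: active = IC50 of 1 µM or lower against any of the four PAD enzymes tested; inactive = the rest.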

Sequence of Protein-arginine deiminase type-3 (Homo sapiens) (Q9ULW8 whole entry, looked up): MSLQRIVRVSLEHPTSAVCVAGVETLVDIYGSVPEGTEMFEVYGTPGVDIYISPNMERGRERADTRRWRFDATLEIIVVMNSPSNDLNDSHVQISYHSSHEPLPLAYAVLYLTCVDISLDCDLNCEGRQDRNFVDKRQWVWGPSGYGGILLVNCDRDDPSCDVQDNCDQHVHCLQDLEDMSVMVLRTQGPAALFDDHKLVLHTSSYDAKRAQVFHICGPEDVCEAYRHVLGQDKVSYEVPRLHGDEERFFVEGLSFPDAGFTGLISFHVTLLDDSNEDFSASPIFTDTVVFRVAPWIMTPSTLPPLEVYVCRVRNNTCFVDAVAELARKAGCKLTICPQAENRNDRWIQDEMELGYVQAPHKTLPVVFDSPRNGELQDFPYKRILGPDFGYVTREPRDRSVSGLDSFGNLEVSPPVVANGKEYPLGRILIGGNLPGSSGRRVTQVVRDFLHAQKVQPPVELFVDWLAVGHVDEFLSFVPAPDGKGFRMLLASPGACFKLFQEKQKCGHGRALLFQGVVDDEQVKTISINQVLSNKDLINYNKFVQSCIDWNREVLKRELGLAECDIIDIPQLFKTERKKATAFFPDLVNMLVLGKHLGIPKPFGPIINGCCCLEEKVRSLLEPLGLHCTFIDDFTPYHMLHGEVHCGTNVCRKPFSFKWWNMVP
Sequence of Protein-arginine deiminase type-1 (Homo sapiens) (Q9ULC6 whole entry, looked up): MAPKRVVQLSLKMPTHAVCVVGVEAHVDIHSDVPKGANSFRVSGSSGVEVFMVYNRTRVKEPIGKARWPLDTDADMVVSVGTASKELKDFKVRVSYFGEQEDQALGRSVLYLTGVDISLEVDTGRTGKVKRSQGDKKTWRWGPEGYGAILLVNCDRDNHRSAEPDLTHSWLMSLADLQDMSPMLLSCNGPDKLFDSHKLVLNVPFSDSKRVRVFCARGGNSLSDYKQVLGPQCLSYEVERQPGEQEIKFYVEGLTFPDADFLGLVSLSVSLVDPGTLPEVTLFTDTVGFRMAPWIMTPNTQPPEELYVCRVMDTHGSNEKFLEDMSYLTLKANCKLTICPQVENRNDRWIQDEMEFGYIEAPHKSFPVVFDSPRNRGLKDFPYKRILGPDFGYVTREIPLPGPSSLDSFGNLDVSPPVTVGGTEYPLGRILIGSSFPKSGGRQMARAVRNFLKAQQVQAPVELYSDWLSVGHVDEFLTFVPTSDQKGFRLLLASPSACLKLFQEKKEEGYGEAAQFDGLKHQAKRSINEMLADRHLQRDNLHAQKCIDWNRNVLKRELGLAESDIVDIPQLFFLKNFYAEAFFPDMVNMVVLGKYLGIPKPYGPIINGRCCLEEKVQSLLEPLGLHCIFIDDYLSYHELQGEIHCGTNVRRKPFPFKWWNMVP
Sequence of Protein-arginine deiminase type-2 (Homo sapiens) (Q9Y2J8 whole entry, looked up): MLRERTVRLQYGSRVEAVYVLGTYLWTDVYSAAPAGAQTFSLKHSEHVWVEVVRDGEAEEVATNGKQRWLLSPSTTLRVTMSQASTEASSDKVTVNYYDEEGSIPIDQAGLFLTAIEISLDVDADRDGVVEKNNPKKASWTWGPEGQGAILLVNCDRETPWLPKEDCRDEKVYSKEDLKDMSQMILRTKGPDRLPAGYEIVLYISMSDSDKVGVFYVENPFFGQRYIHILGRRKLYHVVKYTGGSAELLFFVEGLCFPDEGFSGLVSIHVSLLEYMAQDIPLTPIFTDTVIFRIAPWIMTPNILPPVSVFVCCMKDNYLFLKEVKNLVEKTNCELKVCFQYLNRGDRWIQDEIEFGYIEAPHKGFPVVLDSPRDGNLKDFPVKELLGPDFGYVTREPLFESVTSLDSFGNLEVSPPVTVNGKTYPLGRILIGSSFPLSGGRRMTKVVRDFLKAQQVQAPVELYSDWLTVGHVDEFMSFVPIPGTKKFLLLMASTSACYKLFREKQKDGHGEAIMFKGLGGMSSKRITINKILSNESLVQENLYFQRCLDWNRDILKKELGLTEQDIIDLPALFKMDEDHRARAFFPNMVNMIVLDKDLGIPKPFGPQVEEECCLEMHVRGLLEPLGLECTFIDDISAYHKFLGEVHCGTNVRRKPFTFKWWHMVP
Sequence of Protein-arginine deiminase type-4 (Homo sapiens) (Q9UM07 whole entry, looked up): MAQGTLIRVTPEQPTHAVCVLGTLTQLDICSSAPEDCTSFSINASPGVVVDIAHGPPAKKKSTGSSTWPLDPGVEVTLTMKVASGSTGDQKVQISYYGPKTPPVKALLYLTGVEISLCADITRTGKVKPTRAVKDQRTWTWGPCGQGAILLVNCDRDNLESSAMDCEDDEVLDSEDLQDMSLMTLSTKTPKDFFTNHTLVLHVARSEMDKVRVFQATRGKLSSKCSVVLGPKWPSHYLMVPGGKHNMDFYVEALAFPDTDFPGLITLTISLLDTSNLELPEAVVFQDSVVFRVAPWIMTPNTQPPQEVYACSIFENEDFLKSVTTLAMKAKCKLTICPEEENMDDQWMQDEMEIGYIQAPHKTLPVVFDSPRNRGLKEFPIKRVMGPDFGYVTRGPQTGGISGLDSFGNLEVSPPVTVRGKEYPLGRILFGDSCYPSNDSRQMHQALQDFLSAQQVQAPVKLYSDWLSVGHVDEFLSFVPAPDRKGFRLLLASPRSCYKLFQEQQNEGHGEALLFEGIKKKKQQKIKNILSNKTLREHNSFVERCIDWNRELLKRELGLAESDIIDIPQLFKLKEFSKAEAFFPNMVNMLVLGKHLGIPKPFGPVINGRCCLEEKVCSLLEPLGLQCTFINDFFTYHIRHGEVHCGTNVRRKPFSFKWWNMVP

With `COC(=O)c1cccc(-c2ccc3c(n2)C(=O)C(N)=CC3=O)n1`, in assay [1], the IC50 (usually the concentration at which inhibition is half-maximal) was “inactive”. For the same compound, the IC50 in assay [2] was 420 nM; in assay [3] it was 330 nM; in assay [4], 880 nM.
